Measurements: ChEMBL document CHEMBL1154145, “Inhibitory effect of macabarterin, a polyoxygenated ellagitannin from Macaranga barteri, on human neutrophil respiratory burst activity” (J Nat Prod, 2008)
In brackets after ≈: the same amount, converted by molar mass.

Legend:
[1] = Antiinflammatory activity in human neutrophils assessed inhibition of superoxide anions production; format: functional, cell-based; details: Neutrophil
Method in brief: (§1)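 Neutrophils came from heparinized blood of healthy volunteers, diluted with modified Hank's solution (MHS, pH 7.4), left 20 min at RT, then Ficoll-separated (>97% trypan-blue viable). 1.0 × 10^4 cells/mL in MHS with 250 µM WST-1 and compound were equilibrated at 37 °C. Opsonized zymosan A (15 mg/mL, pooled human serum) was added to start the reaction. A450 was read. Inhibition was calculated against a DMSO blank from five replicates.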

[2] = Antiinflammatory activity in human neutrophils assessed as respiratory burst inhibition at 1000 ug/ml by WST-1 assay; format: functional; details: Neutrophil; method in brief: as §1

COc1ccc2c(c1)c(CC(=O)O)c(C)n2C(=O)c1ccc(Cl)cc1 [INDOMETHACIN]
IC50 [1]: 758 µg/mL (≈ 2120 µM) | inhibition at 1000 µg/mL [2]: 58.8%

O=C(O)c1cc(O)c(O)c(O)c1 [GALLIC ACID]
inhibition at 1000 µg/mL [2]: 42.9%

COc1c(O[C@@H]2OC[C@@H](O)[C@H](O)[C@H]2O)cc2c(=O)oc3c(O)c(O)cc4c(=O)oc1c2c34
inhibition at 1000 µg/mL [2]: 29.1%

COc1c(O)cc2c(=O)oc3c(O)c(O)cc4c(=O)oc1c2c34
inhibition at 1000 µg/mL [2]: 13.7%

O=C(O[C@@H]1O[C@@H]2COC(=O)c3cc(O)c(O)c(O)c3-c3c(cc(O)c(O)c3O)C(=O)O[C@@H]3[C@H]1OC(=O)c1cc(O)c(O)c4c1C1C5(C[C@]6(O)OC[C@@H](O)[C@@H]6C[C@@H]5C(O)(O)C(O)(O)[C@]1(O)O4)C(=O)O[C@@H]32)c1cc(O)c(O)c(O)c1 (stereo partly specified) [MACABARTERIN]
IC50 [1]: 821 µg/mL (≈ 746 µM) | inhibition at 1000 µg/mL [2]: 73.2%

O=c1oc2c(O)c(O)cc3c(=O)oc4c(O)c(O)cc1c4c23 [ELLAGIC ACID]
inhibition at 1000 µg/mL [2]: 27.1%

CC(=O)Oc1ccccc1C(=O)O [ASPIRIN]
IC50 [1]: 279 µg/mL (≈ 1550 µM) | inhibition at 1000 µg/mL [2]: 70.5%

COc1cc2ccc(=O)oc2cc1O [SCOPOLETIN]
inhibition at 1000 µg/mL [2]: 31.2%
